Data taken from ChEMBL document CHEMBL1150804, “Nonnucleoside inhibitor of measles virus RNA-dependent RNA polymerase complex activity” (Antimicrob Agents Chemother, 2007).
pEC50: −log10 of the molar value. The source made the active and inactive calls. The calls are words filed in the database; no cut-off is given here.

Key:
Measles morbillivirus [1] = test: Antiviral activity against measles virus Edm in Vero cells expressing human SLAM assessed as reduction of virus yield; format: functional, organism-based
[2] = Cytotoxicity against african green monkey Vero cells expressing human SLAM by Promega assay; format: cell-based; conditions: chlorocebus sabaeus
Outline: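 LDH-release assay: 12,000 cells/well exposed 24 h at 37°C to twofold compound dilutions (top 150 μM, or 300 μM for one compound), four replicates. Formazan read at 490 nm; % viability = 100 − [(experimental − background)/(maximum − background) × 100]; four experiments.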

[3] = Selectivity index, ratio of CC50 for african green monkey Vero cells by Promega assay to IC50 for measles virus Edm; format: functional
[4] = Cytotoxicity against african green monkey Vero cells expressing human SLAM assessed as reduction in viable cells after 30 hrs by trypan blue exclusion assay; format: cell-based; conditions: chlorocebus sabaeus
Outline: (§1)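 Trypan blue exclusion: 2 × 10^5 cells/well with fivefold compound dilutions (top 500 μM), 37°C for 30 h, three replicates per concentration. Detached cells stained with trypan blue 15 min at room temperature; live cells counted on a hemacytometer; expressed vs DMSO controls; three experiments.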

[5] = Selectivity index, ratio of CC50 for african green monkey Vero cells by trypan blue exclusion assay to IC50 for measles virus Edm; format: functional
Measles morbillivirus [6] = test: Antiviral activity against measles virus assessed as inhibition of viral H and F protein-mediated cell-cell fusion at 150 uM; format: functional, organism-based
Outline: (§2)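 Cells (6 × 10^5/well) transfected with 4 μg each of MV H and F plasmids; at 4 h moved into wells with twofold compound dilutions (top 150 μM). Fusion scored microscopically, photographed at 24 h; at 48 h syncytium-linked cytotoxicity measured by LDH-release assay, % vs DMSO; four replicates.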

Measles morbillivirus [7] = test: Antiviral activity against measles virus assessed as inhibition of viral H and F protein-mediated cell-cell fusion; format: functional, organism-based; outline: as §2
Measles morbillivirus [8] = test: Antiviral activity against measles virus assessed as inhibition of virus mediated cytopathogenicity at 15 uMby syncytium formation assay; format: functional, organism-based; conditions: 15 uM
Measles morbillivirus [9] = test: Antiviral activity against measles virus assessed as inhibition of viral H and F protein-mediated cell-cell fusion at 15 uM; format: functional, organism-based; outline: as §2
Measles morbillivirus [10] = test: Antiviral activity against measles virus genotype D9 assessed as reduction of virus yield; format: functional, organism-based
Outline: (§3)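 Clinical MV isolates (grown on Vero-SLAM) infected at MOI 0.1 PFU/cell into 4 × 10^5 cells with threefold compound dilutions (top 37.5 μM) or DMSO at 37°C. At 36 h, cell-associated virus titered by TCID50; EC50 at 50% of DMSO yield; two experiments.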

[11] = tested on: Measles virus genotype D7; test: Antiviral activity against measles virus genotype D7 assessed as reduction of virus yield; format: functional, organism-based; conditions: Measles morbillivirus; outline: as §3
[12] = tested on: Measles virus genotype D6; test: Antiviral activity against measles virus genotype D6 assessed as reduction of virus yield; format: functional, organism-based; conditions: Measles morbillivirus; outline: as §3
Measles morbillivirus [13] = test: Antiviral activity against measles virus genotype C assessed as reduction of virus yield; format: functional, organism-based; outline: as §3
Measles morbillivirus [14] = test: Antiviral activity against measles virus genotype B3-2 assessed as reduction of virus yield; format: functional, organism-based; outline: as §3
Vero = test: Cytotoxicity against african green monkey Vero cells expressing human SLAM assessed as reduction in viable cells at 500 uM after 30 hrs by trypan blue exclusion assay; format: cell-based; conditions: chlorocebus sabaeus; outline: as §1
Measles morbillivirus [15] = test: Antiviral activity against measles virus Alaska assessed as reduction of virus yield in presence of 10 mg/ml BSA; format: functional, organism-based
Outline: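 Specificity test with MV-Alaska: 4 × 10^5 cells infected in serum-free medium at MOI 0.1 or 0.5 PFU/cell with fourfold dilutions (top 12.5 μM), with or without BSA at 10 mg/ml final.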

Morbillivirus canis = test: Antiviral activity against Canine distemper virus assessed as reduction of virus yield; format: functional, organism-based
Outline: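 Virus-yield dose-response: 4 × 10^5 cells/well infected at MOI 0.1 PFU/cell (CDV stocks grown on Vero-dogSLAM) with twofold compound dilutions (top 75 μM) or DMSO; kept at 37°C with compound. At 36 h, cell-associated virus titered by TCID50 (Spearman-Karber); titers normalized to DMSO; EC50 taken at 50% of DMSO yield; two experiments.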

[16] = tested on: Human parainfluenza virus 2; test: Antiviral activity against human parainfluenza virus 2 assessed as reduction of virus yield at 75 uM; format: functional, organism-based; conditions: Human orthorubulavirus 2
Measles morbillivirus [17] = test: Antiviral activity against measles virus Edm in Vero cells expressing human SLAM assessed as reduction of virus yield preincubated in culture medium for 24 hrs; format: functional, organism-based
Measles morbillivirus [18] = test: Antiviral activity against measles virus genotype G2 assessed as reduction of virus yield; format: functional, organism-based; outline: as §3
Measles morbillivirus [19] = test: Antiviral activity against measles virus genotype G3 assessed as reduction of virus yield; format: functional, organism-based; outline: as §3
Measles morbillivirus [20] = test: Antiviral activity against measles virus genotype H2 assessed as reduction of virus yield; format: functional, organism-based; outline: as §3
Measles virus genotype A = test: Antiviral activity against measles virus genotype A assessed as reduction of virus yield; format: functional, organism-based; conditions: Measles morbillivirus; outline: as §3
BSR T7/5 [21] = test: Inhibition of measles virus RNA-dependent RNA polymerase complex activity in BSR T7/5 cells assessed as CAT promoter expression by minireplicon assay; format: cell-based; conditions: Measles morbillivirus
Outline: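 BSR T7/5 cells (5 × 10^5) transfected with MV L (0.24 μg), N (0.94 μg), P (0.29 μg) plasmids plus 2 μg CAT minigenome; controls lacked L. At 2 h, threefold compound dilutions (top 30 μM) or DMSO added.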

Measles morbillivirus [22] = test: Antiviral activity against measles virus assessed as reduction of virus yield at 15 uM administered 12 hrs postinfection; format: functional; parameters: scale not given: the % may be the effect or the level left
Outline: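 One-step time-of-addition: 3 × 10^5 cells infected with MV at MOI 1.0 PFU/cell; compound (15 μM final) added at set times postinfection; DMSO controls. At 20 h postinfection, cell-associated virus harvested and titered by TCID50; two experiments.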

BSR T7/5 [23] = test: Inhibition of Nipah virus RNA-dependent RNA polymerase complex activity in BSR T7/5 cells assessed as CAT promoter expression by minireplicon assay; format: cell-based; conditions: Henipavirus nipahense
Outline: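 BSR T7/5 cells (T7 polymerase-expressing) transfected with plasmids for Nipah L (0.4 μg), N (1.25 μg), P (0.8 μg) plus 3.5 μg Nipah CAT minigenome reporter; controls lacked L plasmid. Compound added 2 h posttransfection in threefold dilutions (highest 30 μM), DMSO controls.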

Escherichia phage T7 = test: Inhibition of Enterobacteria phage T7 polymerase assessed as F protein synthesis by in vitro transcription/translation assay
Outline: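 Cell-free rabbit reticulocyte lysate with 0.5 μg T7-promoter MV F plasmid, 20 μCi [35S]methionine and 50 μM compound or DMSO, 30°C for 90 min. Products separated on 12% SDS gels and autoradiographed. Control: plasmid with F gene reversed relative to the T7 promoter.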

For O=C(NC(=O)N(c1ccc(Cl)cc1)S(=O)(=O)c1ccccc1)Nc1ccccc1Cl, the pEC50 (Measles morbillivirus [1]) was 5.55, the CC50 [2] was 121 µM and the “Ratio CC50/EC50” value [3] was 43.2.
Work on Cc1ccc2[nH]c(=O)c(CNS(=O)(=O)c3ccccc3)c(-c3ccccc3)c2c1 yielded a pEC50 (Measles morbillivirus [1]) of 4.80, a CC50 [2] of over 150 µM and a CC50 at 30 h [4] of 71 µM. For the same molecule, the “Ratio CC50/EC50” value [3] was over 10 and the “Ratio CC50/EC50” value [5] was 4.5.
In the case of Cc1ccc2nsnc2c1S(=O)(=O)Nc1ccc(Cl)cc1, the pEC50 (Measles morbillivirus [1]) was 5.70, the CC50 [2] was 100 µM and the “Ratio CC50/EC50” value [3] was 50.
For Cn1nc(C(F)(F)F)cc1C(=O)Nc1ccc(S(=O)(=O)N2CCCC2)cc1, the pEC50 (Measles morbillivirus [1]) was 6.62, the CC50 [2] was over 300 µM and the Activity (Measles morbillivirus [6]) was “inactive”. For the same molecule, the Activity (Measles morbillivirus [7]) was “Active”, the Activity (Measles morbillivirus [8]) was “Active” and the Activity (Measles morbillivirus [9]) was “inactive”. For the same molecule, the pEC50 (Measles morbillivirus [10]) was 7.05, the pEC50 [11] was 7.10 and the pEC50 [12] was 7.00. The pEC50 (Measles morbillivirus [13]) was 6.96, the pEC50 (Measles morbillivirus [14]) was 6.85 and the CC50 at 30 h [4] was over 500 µM. For the same molecule, the Activity (Vero) was 20%, the Activity (Measles morbillivirus [15]) was “Active” and the pEC50 (Morbillivirus canis) was 4.55. The pEC50 [16] was under 4.12, the Activity (Measles morbillivirus [17]) was “Active” and the pEC50 (Measles morbillivirus [18]) was 7.30. For the same molecule, the pEC50 (Measles morbillivirus [19]) was 6.96, the pEC50 (Measles morbillivirus [20]) was 7.46 and the pEC50 (Measles virus genotype A) was 6.62. For the same molecule, the Activity (BSR T7/5 [21]) was “Active”, the Activity (Measles morbillivirus [22]) was 99.9% and the Activity (BSR T7/5 [23]) was “inactive”. The Activity (Escherichia phage T7) was “inactive”.
